Test results as given in ChEMBL document CHEMBL4190262, “Tuning of β-glucosidase and α-galactosidase inhibition by generation and in situ screening of a library of pyrrolidine-triazole hybrid molecules” (Eur J Med Chem, 2017).

What was measured:
[1] = target: Alpha-galactosidase (Coffea arabica, UniProt Q42656); experiment: Inhibition of coffee beans alpha-galactosidase using p-nitrophenyl glycopyranoside preincubated for 5 mins followed by substrate addition measured after 20 mins by visible absorption spectroscopic method
Outline: (§1)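 IC50 determined only for compounds giving ≥80% inhibition at 1 mM, read from plots of % inhibition versus inhibitor concentration. p-Nitrophenyl glycopyranoside substrate (10 mM solution) at the enzyme's optimal pH, with 0.01–0.5 units/mL enzyme. 5 min rt preincubation with enzyme, then 20 min at 37 °C. Borate stop (pH 9.8), absorbance at 405 nm. Duplicates averaged.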

[2] = system: Prunus dulcis; experiment: Inhibition of almond beta-glucosidase at 1 mM using p-nitrophenyl glycopyranoside preincubated for 5 mins followed by substrate addition measured after 20 mins by visible absorption spectroscopic method relative to control
Outline: (§2)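 Test compound at 1 mM in well. Mix: 0.01–0.5 units/mL enzyme plus 10 mM p-nitrophenyl glycopyranoside (aqueous solution), buffered to the enzyme's optimal pH. Enzyme and inhibitor preincubated 5 min at rt. Substrate then added and incubated 20 min at 37 °C. Stopped with sodium borate (pH 9.8). p-Nitrophenolate read at 405 nm. Duplicates averaged.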

[3] = target: Alpha-galactosidase (Coffea arabica) (UniProt Q42656); experiment: Inhibition of coffee beans alpha-galactosidase at 50 uM using p-nitrophenyl glycopyranoside preincubated for 5 mins followed by substrate addition measured after 20 mins by visible absorption spectroscopic method relative to control
Outline: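 Crude triazoles from in situ CuAAC (ascorbate/CuSO4, 24 h rt, water-diluted) were screened at 50 μM per well, assuming full conversion. Enzyme was coffee bean α-galactosidase at pH 6, 37 °C, with p-nitrophenyl glycoside substrate and 405 nm read-out. Blanks of CuSO4, ascorbate and each alkyne were run.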

[4] = Inhibition of bovine liver beta-glucosidase using p-nitrophenyl glycopyranoside preincubated for 5 mins followed by substrate addition measured after 20 mins by visible absorption spectroscopic method; parameters: species or system Bos taurus; outline: as §1
[5] = target: T1, Lysosomal acid glucosylceramidase (Homo sapiens, UniProt P04062); experiment: Inhibition of human lysosomal beta-glucocerebrosidase using 4-methylumbelliferyl-beta-D-glucopyranoside as substrate preincubated for 45 mins followed by substrate addition measured after 30 mins by fluorescence spectroscopic method
T1 sequence (P04062 whole entry): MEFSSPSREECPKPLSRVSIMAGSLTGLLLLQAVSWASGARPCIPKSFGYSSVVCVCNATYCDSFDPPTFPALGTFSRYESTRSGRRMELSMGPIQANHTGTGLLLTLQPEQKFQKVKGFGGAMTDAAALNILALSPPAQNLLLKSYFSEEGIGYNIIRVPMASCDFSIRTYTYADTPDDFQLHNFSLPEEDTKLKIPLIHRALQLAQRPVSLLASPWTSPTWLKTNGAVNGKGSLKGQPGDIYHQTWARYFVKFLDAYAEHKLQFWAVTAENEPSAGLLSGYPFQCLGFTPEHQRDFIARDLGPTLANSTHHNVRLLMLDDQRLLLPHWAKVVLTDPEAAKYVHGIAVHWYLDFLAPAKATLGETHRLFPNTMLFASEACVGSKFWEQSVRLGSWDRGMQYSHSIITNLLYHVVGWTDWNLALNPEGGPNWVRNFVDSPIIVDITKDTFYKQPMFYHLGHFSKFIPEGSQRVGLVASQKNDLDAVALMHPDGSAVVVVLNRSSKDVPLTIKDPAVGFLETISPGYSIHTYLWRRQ
Outline: (§3)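 Enzyme in 100 mM McIlvaine buffer pH 5.2 with 0.25% sodium taurocholate and 0.1% Triton X-100, with inhibitor. Preincubated at 0 °C for 45 min, then started with 3 mM 4-methylumbelliferyl glycoside substrate solution and incubated 30 min at 37 °C. Stopped with 400 mM glycine-NaOH pH 10.6. 4-Methylumbelliferone fluorescence read at ex 362/em 450 nm.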

[6] = target: T2, Alpha-galactosidase A (Homo sapiens, UniProt P06280); experiment: Inhibition of human lysosomal alpha-galactosidase A using 4-methylumbelliferyl-alpha-D-galactopyranoside as substrate preincubated for 45 mins followed by substrate addition measured after 30 mins by fluorescence spectroscopic method; outline: as §3
T2 sequence (P06280 whole entry): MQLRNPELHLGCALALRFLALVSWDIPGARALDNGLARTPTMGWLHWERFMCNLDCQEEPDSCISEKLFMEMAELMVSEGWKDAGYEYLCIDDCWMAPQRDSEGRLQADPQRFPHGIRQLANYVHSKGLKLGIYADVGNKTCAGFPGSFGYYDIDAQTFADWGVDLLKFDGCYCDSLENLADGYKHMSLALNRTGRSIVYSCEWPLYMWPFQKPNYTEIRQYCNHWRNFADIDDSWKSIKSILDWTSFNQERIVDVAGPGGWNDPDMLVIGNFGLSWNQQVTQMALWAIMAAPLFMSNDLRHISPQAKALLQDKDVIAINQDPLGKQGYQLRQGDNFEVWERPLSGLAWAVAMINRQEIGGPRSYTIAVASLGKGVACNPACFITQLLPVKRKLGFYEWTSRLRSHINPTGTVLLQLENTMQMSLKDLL

[7] = target: T3, Beta-galactosidase (Bos taurus, UniProt Q58D55); experiment: Inhibition of bovine liver beta-galactosidase using p-nitrophenyl glycopyranoside preincubated for 5 mins followed by substrate addition measured after 20 mins by visible absorption spectroscopic method; outline: as §1
T3 sequence (Q58D55 whole entry): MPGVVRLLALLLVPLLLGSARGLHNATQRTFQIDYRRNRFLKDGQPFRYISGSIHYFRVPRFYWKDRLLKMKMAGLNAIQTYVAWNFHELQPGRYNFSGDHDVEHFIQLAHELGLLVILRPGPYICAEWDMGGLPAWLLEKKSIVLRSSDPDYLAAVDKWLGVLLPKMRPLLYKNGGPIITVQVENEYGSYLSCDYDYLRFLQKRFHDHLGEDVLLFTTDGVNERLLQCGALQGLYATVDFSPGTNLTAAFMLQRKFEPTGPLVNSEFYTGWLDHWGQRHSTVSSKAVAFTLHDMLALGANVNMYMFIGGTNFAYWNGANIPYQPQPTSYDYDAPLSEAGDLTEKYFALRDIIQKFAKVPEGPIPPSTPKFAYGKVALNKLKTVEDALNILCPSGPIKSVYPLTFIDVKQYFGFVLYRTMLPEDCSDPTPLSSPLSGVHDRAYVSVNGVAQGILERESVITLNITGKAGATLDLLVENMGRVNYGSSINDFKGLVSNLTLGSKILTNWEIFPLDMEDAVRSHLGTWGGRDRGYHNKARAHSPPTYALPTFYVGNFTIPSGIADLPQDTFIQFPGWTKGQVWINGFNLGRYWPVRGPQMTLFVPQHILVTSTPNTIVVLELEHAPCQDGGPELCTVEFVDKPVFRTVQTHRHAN

[8] = Selectivity ratio of IC50 for human lysosomal alpha-galactosidase A to IC50 for coffee beans alpha-galactosidase
[9] = target: Alpha-galactosidase (Coffea arabica) (UniProt Q42656); experiment: Inhibition of coffee beans alpha-galactosidase at 1 mM using p-nitrophenyl glycopyranoside preincubated for 5 mins followed by substrate addition measured after 20 mins by visible absorption spectroscopic method relative to control; outline: as §2
[10] = Inhibition of almond beta-glucosidase using p-nitrophenyl glycopyranoside preincubated for 5 mins followed by substrate addition measured after 20 mins by visible absorption spectroscopic method; parameters: species or system Prunus dulcis; outline: as §1
[11] = system: Prunus dulcis; experiment: Inhibition of almond beta-glucosidase at 10 uM using p-nitrophenyl glycopyranoside preincubated for 5 mins followed by substrate addition measured after 20 mins by visible absorption spectroscopic method relative to control
Outline: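 Crude click-reaction products screened in situ. Azide (final 15 mM) was reacted with each alkyne using sodium ascorbate/CuSO4 in tBuOH–H2O for 24 h at rt, then diluted with water. Tested at 10 μM per well, assuming quantitative conversion, against almond β-glucosidase at pH 5, 37 °C. p-Nitrophenyl glycoside read-out at 405 nm.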

[12] = species on record: Bos taurus; experiment: Inhibition of bovine liver beta-glucosidase at 1 mM using p-nitrophenyl glycopyranoside preincubated for 5 mins followed by substrate addition measured after 20 mins by visible absorption spectroscopic method relative to control; outline: as §2
[13] = target: T4, Alpha-galactosidase A (Homo sapiens) (UniProt P06280); experiment: Inhibition of human lysosomal alpha-galactosidase A at 1 mM using 4-methylumbelliferyl-alpha-D-galactopyranoside as substrate preincubated for 45 mins followed by substrate addition measured after 30 mins by fluorescence spectroscopic method relative to control; outline: as §3
T4 sequence (whole entry): T2 sequence (P06280 whole entry)

Chain of Alpha-galactosidase (Coffea arabica) (Q42656 16-378 limits assumed): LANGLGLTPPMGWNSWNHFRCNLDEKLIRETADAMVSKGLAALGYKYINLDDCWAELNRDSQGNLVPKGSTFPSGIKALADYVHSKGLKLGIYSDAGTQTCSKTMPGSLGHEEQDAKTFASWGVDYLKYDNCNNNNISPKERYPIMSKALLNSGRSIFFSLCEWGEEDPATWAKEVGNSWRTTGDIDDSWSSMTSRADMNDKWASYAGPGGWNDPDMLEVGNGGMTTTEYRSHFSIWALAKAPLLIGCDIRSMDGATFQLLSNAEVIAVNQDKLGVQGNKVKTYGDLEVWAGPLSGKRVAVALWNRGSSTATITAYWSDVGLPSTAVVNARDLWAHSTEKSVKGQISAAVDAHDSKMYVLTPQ
Chain of Alpha-galactosidase (Q42656 whole entry): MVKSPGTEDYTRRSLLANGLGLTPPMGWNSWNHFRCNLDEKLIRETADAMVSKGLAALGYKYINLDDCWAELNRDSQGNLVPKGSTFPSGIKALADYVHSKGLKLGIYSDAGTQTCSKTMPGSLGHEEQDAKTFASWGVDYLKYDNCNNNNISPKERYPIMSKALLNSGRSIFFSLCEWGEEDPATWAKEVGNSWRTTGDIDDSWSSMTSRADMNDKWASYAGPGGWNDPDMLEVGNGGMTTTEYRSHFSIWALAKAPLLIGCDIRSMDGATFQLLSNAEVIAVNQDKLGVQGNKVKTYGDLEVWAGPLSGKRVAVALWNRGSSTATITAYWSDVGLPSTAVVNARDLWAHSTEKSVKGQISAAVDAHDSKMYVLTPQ

Structure (SMILES) | IC50 [1] [µM] | inhibition [2] [%] | inhibition [3] [%] | IC50 [4] [µM] | IC50 [5] [µM] | IC50 [6] [µM] | IC50 [7] [µM] | Ratio IC50 [8] | inhibition [9] [%] | IC50 [10] [µM] | inhibition [11] [%] | inhibition [12] [%] | inhibition [13] [%]
COc1ccc(-c2cn(C[C@H]3NC[C@@H](O)[C@H]3O)nn2)cc1 | 13 | < 50 | 67 | 887 | 31 | 185 | 338 | 10 |  |  |  |  | 
OCc1ccc(-c2cn(C[C@H]3NC[C@@H](O)[C@H]3O)nn2)cc1 | 14 | < 50 | 66 | 888 | 187 | 159 | 268 | 10 |  |  |  |  | 
C[Si](C)(C)Cc1cn(C[C@@H]2NC[C@@H](O)[C@H]2O)nn1 |  |  |  |  | 19 |  | 151 |  | < 50 | 7 | 65 | < 50 | < 50
